Laboratory results published in ChEMBL document CHEMBL4673214, “Synthesis and antibacterial bioactivities of cationic deacetyl linezolid amphiphiles” (Eur J Med Chem, 2018).

Assays:
Escherichia coli = assay: Antibiofilm activity against Escherichia coli ATCC 25922 assessed as inhibition of biofilm formation incubated for 24 hrs by crystal violet staining assay; type: functional
Procedure, shortened: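 Twofold serial dilutions in MHB received 1:1000-diluted exponential-phase bacteria and were incubated 24 h at 37 °C. Wells were rinsed, stained with 0.1% crystal violet for 10 min and dissolved in ethanol, and OD540 was read. MBIC80 was the concentration inhibiting 80% of biofilm formation versus untreated wells, taken from dose-response curves.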

[1] = Selectivity index, ratio of HC50 for Sheep erythrocytes to MIC for Staphylococcus aureus ATCC 29213; type: toxicity
HeLa = assay: Cytotoxicity against human HeLa cells assessed as viable cells by measuring increase in green fluorescence intensity at 1 to 4 ug/mL incubated for 24 hrs by calcein-AM/propidium iodide staining based fluorescence microscopy; type: cell-based; details: dose 1-4 µg/ml
Procedure, shortened: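 HeLa cells in 12-well plates were treated 24 h at 1, 2 or 4 µg/mL, with untreated and 0.1% Triton X-100 controls. Cells were stained with 2 µM calcein AM and 4.5 µM propidium iodide for 15 min at 37 °C and imaged by fluorescence microscopy (calcein 500-550 nm band-pass; PI 590-800 nm long-pass). Three repeats.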

Structure (SMILES): CCCCCCCCCCCN(C[C@H]1CN(c2ccc(N3CCOCC3)c(F)c2)C(=O)O1)C(=O)[C@@H](N)CCCCN.Cl.Cl
- MBIC80 (Escherichia coli): 61.9 µg/mL
- MBIC90 (Escherichia coli): 72.6 µg/mL
- selectivity ratio [1]: 50
- Activity (HeLa): Non-Toxic
